The record followed here is ChEMBL document CHEMBL2040757, “New N-arylamino biquinoline derivatives: synthesis, antimicrobial, antituberculosis, and antimalarial evaluation” (Eur J Med Chem, 2012).

In brackets after ≈: the same amount, converted by molar mass. Bounds are passed on as bounds.

For one experiment, the system named is Plasmodium falciparum. The experiment can be described thus: Antimalarial activity against trophozoite stage of chloroquine-sensitive Plasmodium falciparum 3D7 infected in human erythrocytes after 48 hrs. Type of experiment: functional, organism-based. The settings on record: 3D7, 48 h. In short, it runs like this:
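Parasites were kept in continuous culture in A+ human erythrocytes in RPMI with 10% human serum. Sorbitol-synchronized trophozoites at 1–2% parasitaemia and 2.5% haematocrit were exposed to serial dilutions (maximum 1 mg/ml; 0.02% final DMSO) for 48 h at 37 °C. Growth inhibition was measured; chloroquine and quinine served as positive controls. IC50 came from duplicate experiments.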

The subject of another experiment is Vibrio cholerae. The experiment can be described thus: Antibacterial activity against Vibrio cholerae MTCC 3906 by broth microdilution method. The class given is functional. (In general: In broth dilution the organism is exposed to a series of concentrations in liquid medium.)
Another experiment concerns Escherichia coli. In words: Antibacterial activity against Escherichia coli MTCC 443 by broth microdilution method. Type of experiment: functional. The essentials: (§1)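 Broth microdilution per NCCLS, with serial dilutions in Mueller Hinton broth and DMSO as diluent. Tubes were incubated overnight at 37 °C. MIC was the lowest concentration giving no visible growth, with the control organism's MIC read to verify concentrations. Tubes without growth were subcultured overnight at 37 °C to judge bacteriostatic versus bactericidal action.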

In the next experiment the test system is Candida albicans. In words: Antifungal activity against Candida albicans MTCC 227 by broth microdilution method. Type of experiment: functional.
The subject of the next experiment is Streptococcus pneumoniae. The experiment can be described thus: Antibacterial activity against Streptococcus pneumoniae MTCC 1936 by broth microdilution method. Type of experiment: functional. In short, it runs like this:
as §1

The subject of the next experiment is Aspergillus fumigatus. The experiment can be described thus: Antifungal activity against Aspergillus fumigatus MTCC 3008 by broth microdilution method. Type of experiment: functional.
For another experiment, the system named is Clostridium tetani. The experiment can be described thus: Antibacterial activity against Clostridium tetani MTCC 449 by broth microdilution method. Type of experiment: functional.
Experiment [1] relates to Mycobacterium tuberculosis. The experiment can be described thus: Growth inhibition of Mycobacterium tuberculosis H37Rv at 6.25 ug/mL after 12 to 28 days relative to control. Type of experiment: functional.
The test system of a further experiment is Bacillus subtilis. The experiment can be described thus: Antibacterial activity against Bacillus subtilis MTCC 441 by broth microdilution method. Type of experiment: functional. In short, it runs like this:
as §1

The next experiment deals with Salmonella typhi. The experiment can be described thus: Antibacterial activity against Salmonella typhi MTCC 98 by broth microdilution method. Type of experiment: functional, Salmonella enterica subsp. enterica serovar Typhi. The settings on record: Salmonella enterica.

One may read the IC50 as the concentration that inhibits the measured activity by half. Read a low IC50 as higher potency. What is called MIC is the lowest concentration that inhibits growth of the organism. In general, inhibition refers to the change of the read-out against control, counted positive when it falls. Low readings indicate a response near the control, high ones a response far below the control. The compound `CC1(C)CC(=O)C2=C(C1)N(Nc1ccc(Br)cc1)C(N)=C(C#N)C2c1cc2ccccc2nc1Cl` (stereo not drawn) showed an IC50 in the experiment with Plasmodium falciparum of 0.54 µg/mL (≈ 0.984 µM). The MIC in the experiment with Vibrio cholerae is 100 µg/mL (≈ 182 µM); in the experiment on Escherichia coli, 250 µg/mL (≈ 455 µM); in the experiment with Candida albicans, more than 1000 µg/mL; against Streptococcus pneumoniae, 100 µg/mL (≈ 182 µM); in the experiment with Aspergillus fumigatus, more than 1000 µg/mL; in the experiment with Clostridium tetani, 500 µg/mL (≈ 911 µM). In addition, the MIC is 200 µg/mL (≈ 364 µM) with Bacillus subtilis and 250 µg/mL (≈ 455 µM) against Salmonella typhi. In experiment [1], this compound gave an inhibition at 6.25 µg/mL of 33%.

In the experiment on Plasmodium falciparum, `COc1ccc(NN2C(N)=C(C#N)C(c3cc4ccccc4nc3Cl)C3=C2CC(C)(C)CC3=O)cc1` (stereo not drawn) displayed an IC50 of 0.025 µg/mL (≈ 0.05 µM). For the same compound, the minimal inhibitory concentration (MIC) was 250 µg/mL (≈ 500 µM) with Vibrio cholerae; 250 µg/mL (≈ 500 µM) with Escherichia coli; more than 1000 µg/mL against Candida albicans; 200 µg/mL (≈ 400 µM) with Streptococcus pneumoniae; more than 1000 µg/mL in the experiment on Aspergillus fumigatus; 250 µg/mL (≈ 500 µM) in the experiment on Clostridium tetani. The MIC in the experiment on Bacillus subtilis was 500 µg/mL (≈ 1000 µM); against Salmonella typhi, 200 µg/mL (≈ 400 µM). Also, in experiment [1], at 6.25 µg/mL the inhibition was 44%.

On to `CCn1cc(C(=O)O)c(=O)c2cc(F)c(N3CCNCC3)cc21` [NORFLOXACIN], for which the MIC against Vibrio cholerae was 10 µg/mL (≈ 31.3 µM); in the experiment with Escherichia coli, 10 µg/mL (≈ 31.3 µM); against Streptococcus pneumoniae, 10 µg/mL (≈ 31.3 µM); against Clostridium tetani, 50 µg/mL (≈ 157 µM); against Bacillus subtilis, 100 µg/mL (≈ 313 µM); with Salmonella typhi, 10 µg/mL (≈ 31.3 µM).

In the experiment with Plasmodium falciparum, `CC1(C)CC(=O)C2=C(C1)N(Nc1ccc(Cl)cc1)C(N)=C(C#N)C2c1cc2ccccc2nc1Cl` (stereo not drawn) gave a half-maximal inhibitory concentration (IC50) of 0.42 µg/mL (≈ 0.833 µM). Moreover, the minimum inhibitory concentration (MIC) against Vibrio cholerae stood at 500 µg/mL (≈ 991 µM); in the experiment with Escherichia coli it was 200 µg/mL (≈ 396 µM); with Candida albicans it was 250 µg/mL (≈ 496 µM); against Streptococcus pneumoniae, 500 µg/mL (≈ 991 µM); in the experiment on Aspergillus fumigatus, 500 µg/mL (≈ 991 µM); in the experiment with Clostridium tetani, 250 µg/mL (≈ 496 µM). Also, the minimal inhibitory concentration (MIC) with Bacillus subtilis and with Salmonella typhi was 500 µg/mL (≈ 991 µM) in each case. In experiment [1], this compound returned an inhibition at 6.25 µg/mL of 22%.

As for `O=C(N[C@H](CO)[C@H](O)c1ccc([N+](=O)[O-])cc1)C(Cl)Cl` [CHLORAMPHENICOL], the MIC against Vibrio cholerae, in the experiment on Escherichia coli, against Streptococcus pneumoniae, with Clostridium tetani, with Bacillus subtilis and against Salmonella typhi was 50 µg/mL (≈ 155 µM) in each case.

Consider `COc1ccc(NN2C(N)=C(C#N)C(c3cc4cc(C)ccc4nc3Cl)C3=C2CC(C)(C)CC3=O)cc1` (stereo not drawn), for which, in the experiment on Plasmodium falciparum, the IC50 is 0.54 µg/mL (≈ 1.05 µM). For the same compound, the MIC is 500 µg/mL (≈ 973 µM) with Vibrio cholerae; 250 µg/mL (≈ 486 µM) in the experiment with Escherichia coli; more than 1000 µg/mL in the experiment with Candida albicans; 100 µg/mL (≈ 195 µM) in the experiment with Streptococcus pneumoniae; more than 1000 µg/mL in the experiment on Aspergillus fumigatus; 500 µg/mL (≈ 973 µM) in the experiment on Clostridium tetani. The MIC against Bacillus subtilis amounted to 200 µg/mL (≈ 389 µM); in the experiment on Salmonella typhi, 500 µg/mL (≈ 973 µM). In experiment [1], the inhibition at 6.25 µg/mL was 3%.

The compound `C=C[C@H]1CN2CC[C@H]1C[C@H]2[C@H](O)c1ccnc2ccc(OC)cc12` [QUININE] returned a half-inhibitory concentration (IC50) in the experiment with Plasmodium falciparum of 0.268 µg/mL (≈ 0.826 µM).

In the experiment with Plasmodium falciparum, `CC1(C)CC(=O)C2=C(C1)N(Nc1ccccc1)C(N)=C(C#N)C2c1cc2cc(Cl)ccc2nc1Cl` (stereo not drawn) showed an IC50 of 0.21 µg/mL (≈ 0.416 µM). The MIC in the experiment on Vibrio cholerae was determined as 1000 µg/mL (≈ 1980 µM); with Escherichia coli, 200 µg/mL (≈ 396 µM); in the experiment with Candida albicans it was 1000 µg/mL (≈ 1980 µM); in the experiment on Streptococcus pneumoniae, 1000 µg/mL (≈ 1980 µM); in the experiment on Aspergillus fumigatus, 1000 µg/mL (≈ 1980 µM); against Clostridium tetani it was 1000 µg/mL (≈ 1980 µM). In addition, the MIC was 1000 µg/mL (≈ 1980 µM) against Bacillus subtilis and 250 µg/mL (≈ 496 µM) against Salmonella typhi. Also, the inhibition at 6.25 µg/mL in [1] came out at 5%.

In the case of `Cc1ccc(NN2C(N)=C(C#N)C(c3cc4cc(C)ccc4nc3Cl)C3=C2CC(C)(C)CC3=O)cc1` (stereo not drawn), in the experiment with Plasmodium falciparum, the IC50 is 0.22 µg/mL (≈ 0.442 µM). Further, the MIC worked out at 500 µg/mL (≈ 1000 µM) against Vibrio cholerae; 500 µg/mL (≈ 1000 µM) in the experiment on Escherichia coli; 500 µg/mL (≈ 1000 µM) against Candida albicans; 200 µg/mL (≈ 402 µM) against Streptococcus pneumoniae; 500 µg/mL (≈ 1000 µM) against Aspergillus fumigatus; 250 µg/mL (≈ 502 µM) in the experiment on Clostridium tetani. The results for the MIC against Bacillus subtilis and against Salmonella typhi were 200 µg/mL (≈ 402 µM) and 500 µg/mL (≈ 1000 µM), respectively. The compound also registered an inhibition at 6.25 µg/mL in experiment [1] of 32%.

For `CC1(C)CC(=O)C2=C(C1)N(Nc1ccc(F)cc1)C(N)=C(C#N)C2c1cc2ccccc2nc1Cl` (stereo not drawn), the IC50 with Plasmodium falciparum stood at 0.027 µg/mL (≈ 0.0553 µM). Further, the MIC was 200 µg/mL (≈ 410 µM) with Vibrio cholerae; 200 µg/mL (≈ 410 µM) in the experiment on Escherichia coli; 1000 µg/mL (≈ 2050 µM) in the experiment with Candida albicans; 500 µg/mL (≈ 1020 µM) in the experiment on Streptococcus pneumoniae; 1000 µg/mL (≈ 2050 µM) in the experiment with Aspergillus fumigatus; 200 µg/mL (≈ 410 µM) against Clostridium tetani. The MIC in the experiment with Bacillus subtilis was 500 µg/mL (≈ 1020 µM); in the experiment on Salmonella typhi it was 200 µg/mL (≈ 410 µM). The same compound gave an inhibition at 6.25 µg/mL in [1] of 62%.

In the experiment with Plasmodium falciparum, `COc1ccc2nc(Cl)c(C3C(C#N)=C(N)N(Nc4ccc(C)cc4)C4=C3C(=O)CC(C)(C)C4)cc2c1` (stereo not drawn) came in with an IC50 of 0.19 µg/mL (≈ 0.37 µM). The minimum inhibitory concentration (MIC) amounted to 200 µg/mL (≈ 389 µM) with Vibrio cholerae; 150 µg/mL (≈ 292 µM) against Escherichia coli; 500 µg/mL (≈ 973 µM) against Candida albicans; 200 µg/mL (≈ 389 µM) against Streptococcus pneumoniae; 500 µg/mL (≈ 973 µM) against Aspergillus fumigatus; 100 µg/mL (≈ 195 µM) against Clostridium tetani. Also, the MIC with Bacillus subtilis and with Salmonella typhi was 200 µg/mL (≈ 389 µM) each time. In experiment [1], this compound came in with an inhibition at 6.25 µg/mL of 50%.
